Experimental data taken from ChEMBL document CHEMBL4689842, “EUbOPEN Chemogenomics Library wave 1” (2021).
Where “and” joins values, the source holds several entries; their conditions need not be identical. Equal values may be shown once.

Tested on: HEK-293T
Assay: Multiplex assay against HEK293T;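 on Population Tubulin-Different-Phenotype (%): share of the cells with healthy nuclei that show this phenotype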
Format: toxicity, cell-based
Settings: human, 10 µM, compound concentration 10 uM
Outline: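 Four dyes were applied at seeding to live cells: Hoechst33342, BioTracker Green Microtubule Cytoskeleton Dye, MitoTracker Red and Annexin V Alexa Fluor 680. Imaging after compound addition used a CQ1 microscope at 37°C and 5% CO2. CellPathfinder machine-learning gating then sorted cells into Hoechst high-intensity objects or normal cells, normal cells into healthy, pyknosed or fragmented nuclei, and pyknosed cells into mitotic or apoptotic, with tubulin, mitochondrial-mass and membrane-permeability phenotypes given as per cents of healthy-nucleus cells.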

## C#Cc1cccc(Nc2ncnc3cc(OCCOC)c(OCCOC)cc23)c1 [ERLOTINIB]
12 h, replicate 1
  Population Apoptotic (%): 61% and 22% and 23%
  Population Fragmented Nuclei (%): 11% and 22% and 20%
  Population Healthy Nuclei (%): 23% and 55% and 63%
  Population Hoechst High Intensity Objects (%): 14% and 12%
  Population Membrane Permeable-Phenotype (%): 8% and 18% and 7%
  Population Mitotic Cells (%): 38% and 77% and 76%
  Population Normal (%): 85% and 87%
  Total Cell Count: 229 and 602 and 657
12 h, replicate 2
  Population Fragmented Nuclei (%): 12% and 6% and 7%
  Population Hoechst High Intensity Objects (%): 5% and 2%
  Population Mitotic Cells (%): 49% and 88% and 94%
  Population Normal (%): 94% and 97%
24 h, replicate 1
  Population Fragmented Nuclei (%): 10% and 13% and 15%
  Population Healthy Nuclei (%): 31% and 68% and 74%
  Population Hoechst High Intensity Objects (%): 16% and 12% and 8%
  Population Mitotic Cells (%): 29% and 68% and 78%
  Population Normal (%): 83% and 87% and 91%
  Total Cell Count: 250 and 573 and 727
24 h, replicate 2
  Population Healthy Nuclei (%): 38% and 82% and 70%
  Population Hoechst High Intensity Objects (%): 2% and 3%
  Population Normal (%): 97% and 96%
48 h, replicate 1
  Population Apoptotic (%): 64%
  Population Fragmented Nuclei (%): 20%
  Population Healthy Nuclei (%): 22%
  Population Hoechst High Intensity Objects (%): 20%
  Population Membrane Permeable-Phenotype (%): 2%
  Population Mitochondria Different-Phenotype (%): 88%
  Population Mitotic Cells (%): 35%
  Population Normal (%): 79%
  Population Pyknosed Nuclei (%): 57%
  Population Tubulin-Different-Phenotype (%): 91%
  Total Cell Count: 254
48 h, replicate 2
  Population Apoptotic (%): 45%
  Population Fragmented Nuclei (%): 4%
  Population Healthy Nuclei (%): 56%
  Population Hoechst High Intensity Objects (%): 5%
  Population Membrane Permeable-Phenotype (%): 5%
  Population Mitochondria Different-Phenotype (%): 81%
  Population Mitotic Cells (%): 54%
  Population Normal (%): 94%
  Population Pyknosed Nuclei (%): 38%
  Population Tubulin-Different-Phenotype (%): 97%
  Total Cell Count: 197
